Measurements: ChEMBL document CHEMBL5214999, “Identification and Optimization of a Ligand-Efficient Benzoazepinone Bromodomain and Extra Terminal (BET) Family Acetyl-Lysine Mimetic into the Oral Candidate Quality Molecule I-BET432” (J Med Chem, 2022)
pIC50, pKd: −log10 of the molar value. Converted amounts (≈) assume the structure as drawn. One block for each molecule: values may come before it.

Tests used:
[1] = biological target: T1, Bromodomain-containing protein 4 (Homo sapiens, UniProt O60885); assay: Inhibition of BRD4 BD2 (unknown origin) measured by TR-FRET assay
[2] = biological target: T1, Bromodomain-containing protein 4; assay: Inhibition of BRD4 BD1 (unknown origin) measured by TR-FRET assay
[3] = biological target: C-C motif chemokine 2 (Homo sapiens, UniProt P13500); assay: Inhibition of MCP-1 in LPS-stimulated human whole blood incubate for 24 hrs by immuno assay; type: tissue-based
Sequence of C-C motif chemokine 2 (P13500 whole entry): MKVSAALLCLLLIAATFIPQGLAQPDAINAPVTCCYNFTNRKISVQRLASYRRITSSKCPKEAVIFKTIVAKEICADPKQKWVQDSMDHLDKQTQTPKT

[4] = Lipophilicity, logD of compound at pH 7.4 by Chromatography; type: physicochemical; conditions: buffer
[5] = Artificial membrane permeability of the compound; type: ADME; conditions: PAMPA; read-out: permeability
[6] = Solubility of the compound at pH 6.5 in fast state simulated intestinal fluid incubated for 16 hrs by HPLC analysis; type: physicochemical; conditions: fasted state simulated intestinal fluid
[7] = Intrinsic clearance in rat hepatocytes after 60 mins by LC-MS/MS analysis; type: ADME, cell-based, Hepatocyte; conditions: 1 h
[8] = Intrinsic clearance in dog hepatocytes incubated upto 45 mins by LC-MS/MS analysis; type: ADME, cell-based, Canis lupus familiaris, Hepatocyte; conditions: 0.75 h
[9] = Intrinsic clearance in human hepatocytes measured after 120 mins by LC-MS/MS analysis; type: ADME, cell-based, Hepatocyte; conditions: 2 h
[10] = Clearance in Wistar Han rat blood at 3.1 mg/kg, po or 1 mg/kg, iv measured upto 24 hrs by LC-MS/MS analysis; type: ADME, organism-based; conditions: whole blood
Outline: (§1)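 Male Wistar Han rats and beagle dogs were dosed iv as a 1 h infusion in DMSO with 10% (w/v) Kleptose HPB in saline (2%:98% or 5%:95% v/v). Oral doses were given in 1% (w/v) methylcellulose (400 cps) aqueous suspension. Oral values are means of n = 3 and iv values n = 1 unless otherwise noted.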

[11] = Unbound clearance in Wistar Han rat blood at 3.1 mg/kg, po or 1 mg/kg, iv measured upto 24 hrs by LC-MS/MS analysis; type: ADME, organism-based; conditions: in vivo; outline: as §1
[12] = Volume of distribution at steady state in Wistar Han rat at 3.1 mg/kg, po or 1 mg/kg, iv measured upto 24 hrs by LC-MS/MS analysis; type: ADME, organism-based; conditions: in vivo, read-out: Vdss; outline: as §1
[13] = Unbound volume of distribution at steady state in Wistar Han rat at 3.1 mg/kg, po or 1 mg/kg, iv measured upto 24 hrs by LC-MS/MS analysis; type: ADME, organism-based; conditions: in vivo; outline: as §1
[14] = Half-life in Wistar Han rat at 3.1 mg/kg, po or 1 mg/kg, iv measured upto 24 hrs by LC-MS/MS analysis; type: ADME, organism-based; conditions: in vivo; outline: as §1
[15] = Oral bioavailability in Wistar Han rat at 3.1 mg/kg measured upto 24 hrs by LC-MS/MS analysis; type: ADME, organism-based; conditions: in vivo; outline: as §1
[16] = Unbound fraction in Wistar Han rat at 3.1 mg/kg, po or 1 mg/kg, iv measured upto 24 hrs by LC-MS/MS analysis; type: ADME, organism-based; conditions: in vivo
[17] = Clearance in Beagle dog blood at 1.5 mg/kg, po or 0.4 mg/kg, iv measured upto 24 hrs by LC-MS/MS analysis; type: ADME, organism-based, Canis lupus familiaris; conditions: whole blood; outline: as §1
[18] = Unbound clearance in Beagle dog blood at 1.5 mg/kg, po or 0.4 mg/kg, iv measured upto 24 hrs by LC-MS/MS analysis; type: ADME, organism-based, Canis lupus familiaris; conditions: in vivo; outline: as §1
[19] = Volume of distribution at steady state in Beagle dog at 1.5 mg/kg, po or 0.4 mg/kg, iv measured upto 24 hrs by LC-MS/MS analysis; type: ADME, organism-based, Canis lupus familiaris; conditions: in vivo, read-out: Vdss; outline: as §1
[20] = Unbound volume of distribution at steady state in Beagle dog at 1.5 mg/kg, po or 0.4 mg/kg, iv measured upto 24 hrs by LC-MS/MS analysis; type: ADME, organism-based, Canis lupus familiaris; conditions: in vivo; outline: as §1
[21] = Half-life in Beagle dog at 1.5 mg/kg, po or 0.4 mg/kg, iv measured upto 24 hrs by LC-MS/MS analysis; type: ADME, organism-based, Canis lupus familiaris; conditions: in vivo; outline: as §1
[22] = Oral bioavailability in Beagle dog at 1.5 mg/kg measured upto 24 hrs by LC-MS/MS analysis; type: ADME, organism-based, Canis lupus familiaris; conditions: in vivo; outline: as §1
[23] = Unbound fraction in Beagle dog at 1.5 mg/kg, po or 0.4 mg/kg, iv measured upto 24 hrs by LC-MS/MS analysis; type: ADME, organism-based, Canis lupus familiaris; conditions: in vivo
[24] = biological target: Cytochrome P450 3A4 (Homo sapiens, UniProt P08684); assay: Inhibition of CYP3A4 (unknown origin); type: ADME
Sequence of Cytochrome P450 3A4 (P08684 whole entry): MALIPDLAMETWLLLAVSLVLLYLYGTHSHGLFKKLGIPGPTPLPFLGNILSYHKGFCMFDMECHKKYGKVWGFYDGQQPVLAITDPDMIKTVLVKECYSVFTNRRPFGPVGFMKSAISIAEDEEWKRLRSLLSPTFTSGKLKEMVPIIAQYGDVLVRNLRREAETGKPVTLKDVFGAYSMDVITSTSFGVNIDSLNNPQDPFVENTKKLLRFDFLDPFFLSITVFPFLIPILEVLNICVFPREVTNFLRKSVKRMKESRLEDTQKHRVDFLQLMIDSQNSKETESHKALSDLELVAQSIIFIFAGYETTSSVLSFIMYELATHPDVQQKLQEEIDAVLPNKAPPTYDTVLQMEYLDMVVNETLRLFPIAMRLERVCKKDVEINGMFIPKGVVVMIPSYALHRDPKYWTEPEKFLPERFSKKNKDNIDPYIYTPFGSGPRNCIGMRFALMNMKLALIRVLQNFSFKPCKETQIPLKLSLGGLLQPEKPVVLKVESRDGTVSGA

[25] = biological target: Voltage-gated inwardly rectifying potassium channel KCNH2 (Homo sapiens, UniProt Q12809); assay: Inhibition of hERG; type: toxicity
Sequence of Voltage-gated inwardly rectifying potassium channel KCNH2 (Q12809 whole entry): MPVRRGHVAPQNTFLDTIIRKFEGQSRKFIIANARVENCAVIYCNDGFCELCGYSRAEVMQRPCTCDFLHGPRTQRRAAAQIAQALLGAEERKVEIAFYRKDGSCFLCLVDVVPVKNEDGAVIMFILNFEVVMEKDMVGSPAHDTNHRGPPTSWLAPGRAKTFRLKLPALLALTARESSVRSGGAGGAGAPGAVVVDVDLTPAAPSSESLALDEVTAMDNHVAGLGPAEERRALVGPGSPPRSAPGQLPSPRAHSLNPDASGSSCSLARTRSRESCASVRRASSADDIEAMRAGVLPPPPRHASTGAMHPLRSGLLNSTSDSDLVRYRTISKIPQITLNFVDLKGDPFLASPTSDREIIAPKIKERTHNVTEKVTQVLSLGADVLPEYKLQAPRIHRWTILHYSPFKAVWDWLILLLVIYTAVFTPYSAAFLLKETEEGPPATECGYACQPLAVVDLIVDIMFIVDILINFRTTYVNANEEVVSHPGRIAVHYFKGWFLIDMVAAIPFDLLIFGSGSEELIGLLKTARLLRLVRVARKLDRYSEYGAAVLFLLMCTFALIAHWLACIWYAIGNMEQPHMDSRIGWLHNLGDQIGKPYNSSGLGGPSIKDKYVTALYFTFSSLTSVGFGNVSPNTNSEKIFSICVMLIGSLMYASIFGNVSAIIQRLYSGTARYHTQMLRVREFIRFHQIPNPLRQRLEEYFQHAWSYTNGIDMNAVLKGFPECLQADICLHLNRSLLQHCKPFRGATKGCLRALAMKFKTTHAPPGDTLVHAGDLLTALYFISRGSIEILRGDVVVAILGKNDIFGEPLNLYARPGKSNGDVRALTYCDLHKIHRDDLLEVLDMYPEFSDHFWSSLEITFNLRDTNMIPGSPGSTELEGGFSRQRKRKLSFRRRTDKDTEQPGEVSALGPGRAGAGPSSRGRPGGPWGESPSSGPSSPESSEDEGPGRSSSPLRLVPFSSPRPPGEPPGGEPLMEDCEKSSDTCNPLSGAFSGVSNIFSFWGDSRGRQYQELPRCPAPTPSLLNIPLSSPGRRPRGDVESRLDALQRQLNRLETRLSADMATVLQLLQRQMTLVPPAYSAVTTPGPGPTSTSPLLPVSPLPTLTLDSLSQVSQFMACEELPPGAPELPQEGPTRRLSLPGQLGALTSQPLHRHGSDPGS

[26] = Clearance in Wistar Han rat blood at 3 mg/kg, po or 1 mg/kg, iv measured upto 24 hrs by LC-MS/MS analysis; type: ADME, organism-based; conditions: whole blood; outline: as §1
[27] = Unbound clearance in Wistar Han rat blood at 3 mg/kg, po or 1 mg/kg, iv measured upto 24 hrs by LC-MS/MS analysis; type: ADME, organism-based; conditions: in vivo; outline: as §1
[28] = Volume of distribution at steady state in Wistar Han rat at 3 mg/kg, po or 1 mg/kg, iv measured upto 24 hrs by LC-MS/MS analysis; type: ADME, organism-based; conditions: in vivo, read-out: Vdss; outline: as §1
[29] = Unbound volume of distribution at steady state in Wistar Han rat at 3 mg/kg, po or 1 mg/kg, iv measured upto 24 hrs by LC-MS/MS analysis; type: ADME, organism-based; conditions: in vivo; outline: as §1
[30] = Half-life in Wistar Han rat at 3 mg/kg, po or 1 mg/kg, iv measured upto 24 hrs by LC-MS/MS analysis; type: ADME, organism-based; conditions: in vivo; outline: as §1
[31] = Oral bioavailability in Wistar Han rat at 3 mg/kg measured upto 24 hrs by LC-MS/MS analysis; type: ADME, organism-based; conditions: in vivo; outline: as §1
[32] = Clearance in Beagle dog blood at 1.5 mg/kg, po or 0.5 mg/kg, iv measured upto 24 hrs by LC-MS/MS analysis; type: ADME, organism-based, Canis lupus familiaris; conditions: whole blood; outline: as §1
[33] = Unbound clearance in Beagle dog blood at 1.5 mg/kg, po or 0.5 mg/kg, iv measured upto 24 hrs by LC-MS/MS analysis; type: ADME, organism-based, Canis lupus familiaris; conditions: in vivo; outline: as §1
[34] = Volume of distribution at steady state in Beagle dog at 1.5 mg/kg, po or 0.5 mg/kg, iv measured upto 24 hrs by LC-MS/MS analysis; type: ADME, organism-based, Canis lupus familiaris; conditions: in vivo, read-out: Vdss; outline: as §1
[35] = Unbound volume of distribution at steady state in Beagle dog at 1.5 mg/kg, po or 0.5 mg/kg, iv measured upto 24 hrs by LC-MS/MS analysis; type: ADME, organism-based, Canis lupus familiaris; conditions: in vivo; outline: as §1
[36] = Half-life in Beagle dog at 1.5 mg/kg, po or 0.5 mg/kg, iv measured upto 24 hrs by LC-MS/MS analysis; type: ADME, organism-based, Canis lupus familiaris; conditions: in vivo; outline: as §1
[37] = Stability of compound in simulated gastric fluid assessed as half-life at pH 6 to 10 in presence of hydrogen peroxide; type: ADME
Outline: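 The compound was held at 40 °C in pH 10 medium, pH 6 medium and simulated gastric fluid, each with and without hydrogen peroxide as oxidant, and degradation was monitored.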

[38] = biological target: T2, Transcription intermediary factor 1-alpha (Homo sapiens, UniProt O15164); assay: Binding affinity to human TRIM24 bromodomain by BROMOscan method
T2 sequence (O15164 whole entry): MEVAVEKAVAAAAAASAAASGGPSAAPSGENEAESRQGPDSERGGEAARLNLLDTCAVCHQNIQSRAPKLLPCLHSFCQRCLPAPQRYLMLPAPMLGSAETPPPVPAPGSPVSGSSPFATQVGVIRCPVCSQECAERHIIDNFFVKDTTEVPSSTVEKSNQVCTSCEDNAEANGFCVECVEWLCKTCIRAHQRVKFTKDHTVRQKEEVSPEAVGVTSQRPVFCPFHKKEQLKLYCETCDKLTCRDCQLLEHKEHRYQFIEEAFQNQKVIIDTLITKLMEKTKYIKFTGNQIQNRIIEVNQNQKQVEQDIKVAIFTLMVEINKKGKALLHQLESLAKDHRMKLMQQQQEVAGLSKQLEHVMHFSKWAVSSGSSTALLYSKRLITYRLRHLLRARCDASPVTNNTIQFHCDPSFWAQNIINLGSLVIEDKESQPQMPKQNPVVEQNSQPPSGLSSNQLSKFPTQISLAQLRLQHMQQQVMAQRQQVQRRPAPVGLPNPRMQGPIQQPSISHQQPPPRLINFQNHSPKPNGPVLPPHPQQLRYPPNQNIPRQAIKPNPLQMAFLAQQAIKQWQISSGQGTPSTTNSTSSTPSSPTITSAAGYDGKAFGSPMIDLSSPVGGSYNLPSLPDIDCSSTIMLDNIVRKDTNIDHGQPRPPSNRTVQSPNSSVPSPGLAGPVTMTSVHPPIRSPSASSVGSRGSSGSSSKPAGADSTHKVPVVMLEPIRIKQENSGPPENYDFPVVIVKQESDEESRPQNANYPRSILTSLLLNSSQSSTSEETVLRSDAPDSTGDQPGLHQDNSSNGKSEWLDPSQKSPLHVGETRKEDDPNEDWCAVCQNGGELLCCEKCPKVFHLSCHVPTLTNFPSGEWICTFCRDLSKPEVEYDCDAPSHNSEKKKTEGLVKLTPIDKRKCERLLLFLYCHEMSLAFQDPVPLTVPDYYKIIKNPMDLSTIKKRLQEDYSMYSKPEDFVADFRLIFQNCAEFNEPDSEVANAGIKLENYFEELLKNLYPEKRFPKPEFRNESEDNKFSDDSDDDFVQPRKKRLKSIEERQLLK

[39] = Unbound fraction in Wistar Han rat at 3 mg/kg, po or 1 mg/kg, iv measured upto 24 hrs by LC-MS/MS analysis; type: ADME, organism-based; conditions: in vivo
[40] = Unbound fraction in Beagle dog at 1.5 mg/kg, po or 0.5 mg/kg, iv measured upto 24 hrs by LC-MS/MS analysis; type: ADME, organism-based, Canis lupus familiaris; conditions: in vivo
[41] = Clearance in Wistar Han rat blood at 2.9 mg/kg, po or 2.1 mg/kg, iv measured upto 24 hrs by LC-MS/MS analysis; type: ADME, organism-based; conditions: whole blood; outline: as §1
[42] = Volume of distribution at steady state in Wistar Han rat at 2.9 mg/kg, po or 2.1 mg/kg, iv measured upto 24 hrs by LC-MS/MS analysis; type: ADME, organism-based; conditions: in vivo, read-out: Vdss; outline: as §1
[43] = Half-life in Wistar Han rat at 2.9 mg/kg, po or 2.1 mg/kg, iv measured upto 24 hrs by LC-MS/MS analysis; type: ADME, organism-based; conditions: in vivo; outline: as §1
[44] = Oral bioavailability in Wistar Han rat at 2.9 mg/kg measured upto 24 hrs by LC-MS/MS analysis; type: ADME, organism-based; conditions: in vivo; outline: as §1

pIC50 [1]: 7.50
pIC50 [2]: 7.50
pIC50 [3]: 7.40
chromatographic logD [4]: 1.3
Papp [5]: 3.1 ×10⁻⁶ cm/s
solubility at 16 h [6]: > 1000 µg/mL
CLH [7]: < 0.8 mL/min/g
CLH [8]: 1.12 mL/min/g
CLH [9]: < 0.45 mL/min/g
clearance [10]: 19 mL/min/kg
CL free [11]: 31 mL/min/kg
Vd [12]: 1.1 L/kg
Vduss [13]: 1.8 L/kg
half-life [14]: 58.2 min
bioavailability [15]: 66%
Fu [16]: 0.61
clearance [17]: 45 mL/min/kg
CL free [18]: 87 mL/min/kg
Vd [19]: 1.7 L/kg
Vduss [20]: 3.3 L/kg
half-life [21]: 30 min
bioavailability [22]: 39%
Fu [23]: 0.52
Compound: C[C@H]1C(=O)N(C)C=C(c2cnn(C)c2)c2cc([C@H](O)CO)ccc21

pIC50 [1]: 7.20
pIC50 [2]: 7.50
pIC50 [3]: 7.40
chromatographic logD [4]: 1.3
pIC50 [24]: < 4.40
Papp [5]: 3.1 ×10⁻⁶ cm/s
solubility at 16 h [6]: > 1000 µg/mL
CLH [7]: < 0.8 mL/min/g
CLH [8]: < 0.65 mL/min/g
CLH [9]: < 0.45 mL/min/g
clearance [26]: 26 mL/min/kg
CL free [27]: 38 mL/min/kg
Vd [28]: 1.3 L/kg
Vduss [29]: 1.9 L/kg
half-life [30]: 44.4 min
bioavailability [31]: 67%
bioavailability [22]: 79%
clearance [32]: 28 mL/min/kg
CL free [33]: 60 mL/min/kg
Vd [34]: 2.7 L/kg
Vduss [35]: 5.7 L/kg
half-life [36]: 84 min
half-life [37]: > 41.7 days
pKd [38]: 5.90
Fu [39]: 0.68
Fu [40]: 0.47
Compound: C[C@H]1C(=O)N(C)C=C(c2cnn(C)c2)c2cc([C@@H](O)CO)ccc21
pIC50 [25]: < 4.30

pIC50 [1]: 7.40
pIC50 [2]: 7.60
pIC50 [3]: 7.50
chromatographic logD [4]: 0.9
Papp [5]: 0.7 ×10⁻⁶ cm/s
solubility at 16 h [6]: 417 µg/mL (≈ 1330 µM)
CLH [7]: < 0.8 mL/min/g
CLH [9]: < 0.45 mL/min/g
clearance [41]: 37 mL/min/kg
Vd [42]: 1.5 L/kg
half-life [43]: 45.6 min
bioavailability [44]: 13%
Compound: C[C@H]1C(=O)N(C)C=C(c2cn[nH]c2)c2cc([C@@H](O)CO)ccc21
